≈ marks a conversion by molar mass, not a printed value.
How the values were obtained:
Assay type in all cases: functional
Staphylococcus aureus [1] = assay: Antibacterial activity against methicillin-resistant Staphylococcus aureus by two fold serial microbroth dilution method
Procedure, shortened: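 Two-fold serial microbroth dilution in microdilution plates, run per CLSI, with clinical antibacterial drugs as positive controls. The MRSA strain was a drug-resistant clinical isolate from infected patients. MIC (μg/mL) was read as the lowest concentration giving complete inhibition of visible bacterial growth.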

Staphylococcus aureus [2] = assay: Antibacterial activity against Staphylococcus aureus by two fold serial microbroth dilution method
Procedure, shortened: (§1)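 Two-fold serial dilution in microdilution plates (micro broth dilution) following CLSI. Panel includes clinical drug-resistant isolates and ATCC reference strains. Clinical drugs were run as positive controls.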

Staphylococcus aureus [3] = assay: Antibacterial activity against Staphylococcus aureus ATCC 25923 by two fold serial microbroth dilution method; procedure, shortened: as §1
Enterococcus faecalis = assay: Antibacterial activity against Enterococcus faecalis by two fold serial microbroth dilution method; procedure, shortened: as §1
Klebsiella pneumoniae = assay: Antibacterial activity against Klebsiella pneumoniae by two fold serial microbroth dilution method; procedure, shortened: as §1
Escherichia coli [4] = assay: Antibacterial activity against Escherichia coli by two fold serial microbroth dilution method; procedure, shortened: as §1
Escherichia coli [5] = assay: Antibacterial activity against Escherichia coli ATCC 25922 by two fold serial microbroth dilution method; procedure, shortened: as §1
Pseudomonas aeruginosa [6] = assay: Antibacterial activity against Pseudomonas aeruginosa by two fold serial microbroth dilution method; procedure, shortened: as §1
Pseudomonas aeruginosa [7] = assay: Antibacterial activity against Pseudomonas aeruginosa ATCC 27853 by two fold serial microbroth dilution method; procedure, shortened: as §1
Acinetobacter baumannii = assay: Antibacterial activity against Acinetobacter baumannii by two fold serial microbroth dilution method; procedure, shortened: as §1
Staphylococcus aureus [8] = assay: Antibacterial activity against Staphylococcus aureus ATCC 29213 by two fold serial microbroth dilution method; procedure, shortened: as §1
Candida albicans = assay: Antifungal activity against Candida albicans by two fold serial microbroth dilution method
Procedure, shortened: (§2)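 Antifungal MIC by two-fold serial dilution following CLSI, with a clinical drug as positive control. Panel includes clinical drug-resistant fungal isolates.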

Candida tropicalis = assay: Antifungal activity against Candida tropicalis by two fold serial microbroth dilution method; procedure, shortened: as §2
Aspergillus fumigatus = assay: Antifungal activity against Aspergillus fumigatus by two fold serial microbroth dilution method; procedure, shortened: as §2

Compound `CCc1nccn1-c1ccnc(NS(=O)(=O)c2ccc(N)cc2)n1` has an MIC (Staphylococcus aureus [1]) of 128 µg/mL (≈ 372 µM), an MIC (Staphylococcus aureus [2]) of 128 µg/mL (≈ 372 µM) and an MIC (Staphylococcus aureus [3]) of 128 µg/mL (≈ 372 µM). It also gave an MIC (Enterococcus faecalis) of 64 µg/mL (≈ 186 µM), an MIC (Klebsiella pneumoniae) of 64 µg/mL (≈ 186 µM) and an MIC (Escherichia coli [4]) of 128 µg/mL (≈ 372 µM). For the same compound, the MIC (Escherichia coli [5]) was 512 µg/mL (≈ 1490 µM), the MIC (Pseudomonas aeruginosa [6]) was 128 µg/mL (≈ 372 µM) and the MIC (Pseudomonas aeruginosa [7]) was 128 µg/mL (≈ 372 µM). For the same compound, the MIC (Acinetobacter baumannii) was 64 µg/mL (≈ 186 µM) and the MIC (Staphylococcus aureus [8]) was 64 µg/mL (≈ 186 µM).

`Cc1cc2ncn(-c3ccnc(NS(=O)(=O)c4ccc(N)cc4)n3)c2cc1C` gave an MIC (Staphylococcus aureus [1]) of 64 µg/mL (≈ 162 µM), an MIC (Staphylococcus aureus [2]) of 256 µg/mL (≈ 649 µM) and an MIC (Staphylococcus aureus [3]) of 256 µg/mL (≈ 649 µM). The MIC (Enterococcus faecalis) was 256 µg/mL (≈ 649 µM), the MIC (Klebsiella pneumoniae) was 256 µg/mL (≈ 649 µM) and the MIC (Escherichia coli [4]) was 256 µg/mL (≈ 649 µM). It also gave an MIC (Escherichia coli [5]) of 512 µg/mL (≈ 1300 µM), an MIC (Pseudomonas aeruginosa [6]) of 256 µg/mL (≈ 649 µM) and an MIC (Pseudomonas aeruginosa [7]) of 128 µg/mL (≈ 324 µM). For the same compound, the MIC (Acinetobacter baumannii) was 128 µg/mL (≈ 324 µM) and the MIC (Staphylococcus aureus [8]) was 128 µg/mL (≈ 324 µM).

Work on `Cc1ncc([N+](=O)[O-])n1-c1ccnc(NS(=O)(=O)c2ccc(N)cc2)n1` yielded an MIC (Staphylococcus aureus [1]) of 64 µg/mL (≈ 170 µM), an MIC (Staphylococcus aureus [2]) of 128 µg/mL (≈ 341 µM) and an MIC (Staphylococcus aureus [3]) of 128 µg/mL (≈ 341 µM). For the same compound, the MIC (Enterococcus faecalis) was 128 µg/mL (≈ 341 µM), the MIC (Klebsiella pneumoniae) was 64 µg/mL (≈ 170 µM) and the MIC (Escherichia coli [4]) was 128 µg/mL (≈ 341 µM). For the same compound, the MIC (Escherichia coli [5]) was 256 µg/mL (≈ 682 µM), the MIC (Pseudomonas aeruginosa [6]) was 256 µg/mL (≈ 682 µM) and the MIC (Pseudomonas aeruginosa [7]) was 128 µg/mL (≈ 341 µM). The MIC (Acinetobacter baumannii) was 64 µg/mL (≈ 170 µM) and the MIC (Staphylococcus aureus [8]) was 128 µg/mL (≈ 341 µM).

`CC(C)c1nccn1-c1ccnc(NS(=O)(=O)c2ccc(N)cc2)n1` showed an MIC (Staphylococcus aureus [1]) of 32 µg/mL (≈ 89.3 µM), an MIC (Staphylococcus aureus [2]) of 256 µg/mL (≈ 714 µM) and an MIC (Staphylococcus aureus [3]) of 256 µg/mL (≈ 714 µM). It also gave an MIC (Enterococcus faecalis) of 128 µg/mL (≈ 357 µM), an MIC (Klebsiella pneumoniae) of 256 µg/mL (≈ 714 µM) and an MIC (Escherichia coli [4]) of 64 µg/mL (≈ 179 µM). For the same compound, the MIC (Escherichia coli [5]) was 128 µg/mL (≈ 357 µM), the MIC (Pseudomonas aeruginosa [6]) was 128 µg/mL (≈ 357 µM) and the MIC (Pseudomonas aeruginosa [7]) was 32 µg/mL (≈ 89.3 µM). For the same compound, the MIC (Acinetobacter baumannii) was 64 µg/mL (≈ 179 µM) and the MIC (Staphylococcus aureus [8]) was 32 µg/mL (≈ 89.3 µM).

For `Nc1ccc(S(=O)(=O)Nc2nccc(-n3cnc4ccccc43)n2)cc1`, the MIC (Staphylococcus aureus [1]) was 8 µg/mL (≈ 21.8 µM), the MIC (Staphylococcus aureus [2]) was 256 µg/mL (≈ 699 µM) and the MIC (Staphylococcus aureus [3]) was 512 µg/mL (≈ 1400 µM). It also gave an MIC (Enterococcus faecalis) of 256 µg/mL (≈ 699 µM), an MIC (Klebsiella pneumoniae) of 256 µg/mL (≈ 699 µM) and an MIC (Escherichia coli [4]) of 128 µg/mL (≈ 349 µM). For the same compound, the MIC (Escherichia coli [5]) was 256 µg/mL (≈ 699 µM), the MIC (Pseudomonas aeruginosa [6]) was 512 µg/mL (≈ 1400 µM) and the MIC (Pseudomonas aeruginosa [7]) was 256 µg/mL (≈ 699 µM). It also gave an MIC (Acinetobacter baumannii) of 512 µg/mL (≈ 1400 µM) and an MIC (Staphylococcus aureus [8]) of 256 µg/mL (≈ 699 µM).

`Nc1ccc(S(=O)(=O)Nc2nccc(-n3ccc4cc(Br)ccc43)n2)cc1` gave an MIC (Staphylococcus aureus [1]) of 4 µg/mL (≈ 9 µM), an MIC (Staphylococcus aureus [2]) of 64 µg/mL (≈ 144 µM) and an MIC (Staphylococcus aureus [3]) of 2 µg/mL (≈ 4.5 µM). The MIC (Enterococcus faecalis) was 4 µg/mL (≈ 9 µM), the MIC (Klebsiella pneumoniae) was 32 µg/mL (≈ 72 µM) and the MIC (Escherichia coli [4]) was 4 µg/mL (≈ 9 µM). It also gave an MIC (Escherichia coli [5]) of 2 µg/mL (≈ 4.5 µM), an MIC (Pseudomonas aeruginosa [6]) of 4 µg/mL (≈ 9 µM) and an MIC (Pseudomonas aeruginosa [7]) of 4 µg/mL (≈ 9 µM). For the same compound, the MIC (Acinetobacter baumannii) was 128 µg/mL (≈ 288 µM), the MIC (Candida albicans) was 2 to 8 µg/mL (≈ 4.5 to 18 µM) and the MIC (Candida tropicalis) was 2 to 8 µg/mL (≈ 4.5 to 18 µM). It also gave an MIC (Aspergillus fumigatus) of 2 to 8 µg/mL (≈ 4.5 to 18 µM) and an MIC (Staphylococcus aureus [8]) of 16 µg/mL (≈ 36 µM).

`Cc1nccn1-c1ccnc(NS(=O)(=O)c2ccc(N)cc2)n1` showed an MIC (Staphylococcus aureus [1]) of 128 µg/mL (≈ 387 µM), an MIC (Staphylococcus aureus [2]) of 256 µg/mL (≈ 775 µM) and an MIC (Staphylococcus aureus [3]) of 256 µg/mL (≈ 775 µM). The MIC (Enterococcus faecalis) was 128 µg/mL (≈ 387 µM), the MIC (Klebsiella pneumoniae) was 512 µg/mL (≈ 1550 µM) and the MIC (Escherichia coli [4]) was 128 µg/mL (≈ 387 µM). For the same compound, the MIC (Escherichia coli [5]) was 256 µg/mL (≈ 775 µM), the MIC (Pseudomonas aeruginosa [6]) was 128 µg/mL (≈ 387 µM) and the MIC (Pseudomonas aeruginosa [7]) was 256 µg/mL (≈ 775 µM). The MIC (Acinetobacter baumannii) was 256 µg/mL (≈ 775 µM) and the MIC (Staphylococcus aureus [8]) was 256 µg/mL (≈ 775 µM).

Source: ChEMBL document CHEMBL4627266, “Design and biological evaluation of a novel type of potential multi-targeting antimicrobial sulfanilamide hybrids in combination of pyrimidine and azoles” (Bioorg Med Chem Lett, 2020)
